In ChEMBL document CHEMBL4834419 (J Med Chem, 2021):
In brackets after ≈: the same amount, converted by molar mass. Activity calls are given as the source filed them. The rule behind the calls is not given here.

What was measured:
[1] = biological target: T1, Retinoic acid receptor RXR-beta (Homo sapiens) (UniProt P28702); assay: Agonist activity at human RXRbeta transfected in human HEK293T cells co-expressing pFR/pRL-Luc at 30 uM incubated for 14 to 16 hrs by hybrid reporter gene assay; format: cell-based; conditions: time 14-16 hrs
T1 sequence (whole entry): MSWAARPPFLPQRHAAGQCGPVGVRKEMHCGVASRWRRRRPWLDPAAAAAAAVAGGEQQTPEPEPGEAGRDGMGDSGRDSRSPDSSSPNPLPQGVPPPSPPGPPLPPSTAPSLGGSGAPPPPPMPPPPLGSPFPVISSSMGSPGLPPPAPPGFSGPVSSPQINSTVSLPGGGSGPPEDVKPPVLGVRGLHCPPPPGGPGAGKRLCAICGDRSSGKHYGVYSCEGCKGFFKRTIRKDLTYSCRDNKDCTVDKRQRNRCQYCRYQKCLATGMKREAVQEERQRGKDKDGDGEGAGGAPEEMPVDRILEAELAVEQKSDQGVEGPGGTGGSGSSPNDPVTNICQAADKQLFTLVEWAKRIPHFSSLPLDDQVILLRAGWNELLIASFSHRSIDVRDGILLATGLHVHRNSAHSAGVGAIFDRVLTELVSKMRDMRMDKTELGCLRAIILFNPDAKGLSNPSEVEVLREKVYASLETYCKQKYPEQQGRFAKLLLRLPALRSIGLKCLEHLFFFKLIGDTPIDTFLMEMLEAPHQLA
How it was run: (§1)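 Gal4 hybrid reporter assay in HEK293T cells, seeded 24 h before transfection (Lipofectamine LTX, Opti-MEM) with pFR-Luc, pRL-SV40 and pFA-CMV plasmid carrying the hinge region and LBD of the human receptor. After 5 h, compound added in 0.1% DMSO, with 0.1% DMSO alone as untreated control. Dual-Glo luciferase read after 14−16 h; firefly/renilla normalized; duplicates, ≥2 independent experiments.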

[2] = biological target: T2, Retinoic acid receptor RXR-gamma (Homo sapiens) (UniProt P48443); assay: Agonist activity at human RXRgamma transfected in human HEK293T cells co-expressing pFR/pRL-Luc at 30 uM incubated for 14 to 16 hrs by hybrid reporter gene assay; format: cell-based; conditions: time 14-16 hrs; how it was run: as §1
T2 sequence (whole entry): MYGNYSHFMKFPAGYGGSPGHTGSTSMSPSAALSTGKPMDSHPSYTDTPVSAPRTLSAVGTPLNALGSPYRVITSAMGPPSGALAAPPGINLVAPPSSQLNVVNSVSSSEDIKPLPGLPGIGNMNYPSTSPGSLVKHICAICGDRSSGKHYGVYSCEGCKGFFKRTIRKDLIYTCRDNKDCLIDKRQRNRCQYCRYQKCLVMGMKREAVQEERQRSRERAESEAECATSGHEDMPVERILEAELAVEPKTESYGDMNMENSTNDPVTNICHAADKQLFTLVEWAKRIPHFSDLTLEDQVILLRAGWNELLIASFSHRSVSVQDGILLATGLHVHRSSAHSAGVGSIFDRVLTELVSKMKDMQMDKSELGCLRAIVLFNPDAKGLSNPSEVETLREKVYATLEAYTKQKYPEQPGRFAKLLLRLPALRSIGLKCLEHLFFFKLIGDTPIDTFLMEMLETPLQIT

[3] = biological target: T1, Retinoic acid receptor RXR-beta (Homo sapiens); assay: Agonist activity at human RXRbeta transfected in human HEK293T cells co-expressing pFR/pRL-Luc incubated for 14 to 16 hrs by hybrid reporter gene assay; format: cell-based; conditions: time 14-16 hrs
[4] = biological target: T3, Retinoic acid receptor RXR-alpha (Homo sapiens) (UniProt P19793); assay: Agonist activity at human RXRalpha transfected in human HEK293T cells co-expressing pFR/pRL-Luc at 30 uM incubated for 14 to 16 hrs by hybrid reporter gene assay; format: cell-based; conditions: time 14-16 hrs; how it was run: as §1
T3 sequence (whole entry): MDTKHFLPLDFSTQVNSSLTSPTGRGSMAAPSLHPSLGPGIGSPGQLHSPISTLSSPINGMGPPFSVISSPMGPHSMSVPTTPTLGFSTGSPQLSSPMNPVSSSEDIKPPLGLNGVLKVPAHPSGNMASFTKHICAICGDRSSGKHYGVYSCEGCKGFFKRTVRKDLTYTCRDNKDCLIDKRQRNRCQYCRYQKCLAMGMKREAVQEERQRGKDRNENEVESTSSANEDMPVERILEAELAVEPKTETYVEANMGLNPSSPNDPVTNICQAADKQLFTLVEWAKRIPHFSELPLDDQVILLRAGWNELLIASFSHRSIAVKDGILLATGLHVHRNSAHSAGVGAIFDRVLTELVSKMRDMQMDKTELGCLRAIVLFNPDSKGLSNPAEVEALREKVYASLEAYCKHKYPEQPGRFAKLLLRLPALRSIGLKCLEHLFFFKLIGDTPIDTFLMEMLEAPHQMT

[5] = biological target: T3, Retinoic acid receptor RXR-alpha (Homo sapiens); assay: (§2) Agonist activity at human RXRalpha transfected in human HEK293T cells co-expressing pFR/pRL-Luc incubated for 14 to 16 hrs by hybrid reporter gene assay; format: cell-based; conditions: time 14-16 hrs
[6] = biological target: T4, Nuclear receptor subfamily 1 group I member 3 (Homo sapiens, UniProt Q14994); assay: Agonist activity against human CAR in human HEK293T cells co-expressing pFR/pRL-Luc assessed as receptor activation at 10 uM incubated for 14 to 16 hrs by hybrid reporter gene assay relative to bexarotene; format: cell-based; conditions: time 14-16 hrs; how it was run: as §1
T4 sequence (Q14994 whole entry): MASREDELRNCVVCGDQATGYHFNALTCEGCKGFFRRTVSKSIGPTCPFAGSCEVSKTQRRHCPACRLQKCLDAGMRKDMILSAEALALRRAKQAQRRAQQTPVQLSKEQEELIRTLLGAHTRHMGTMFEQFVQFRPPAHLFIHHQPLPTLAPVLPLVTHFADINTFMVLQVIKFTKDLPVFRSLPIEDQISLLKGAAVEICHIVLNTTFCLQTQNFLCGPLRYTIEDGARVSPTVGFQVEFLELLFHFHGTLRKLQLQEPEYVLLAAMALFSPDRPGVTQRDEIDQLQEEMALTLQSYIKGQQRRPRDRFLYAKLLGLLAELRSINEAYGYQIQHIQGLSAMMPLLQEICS

[7] = biological target: T5, Retinoic acid receptor RXR-gamma (Homo sapiens, UniProt P48443); assay: Agonist activity at human RXRgamma transfected in human HEK293T cells co-expressing pFR/pRL-Luc incubated for 14 to 16 hrs by hybrid reporter gene assay; format: cell-based
T5 sequence (P48443 whole entry): T2 sequence (whole entry)

[8] = Metabolic stability in Sprague-Dawley rat liver microsomes assessed as compound degradation at 10 uM incubated for 60 min by HPLC analysis; format: ADME; conditions: 1 h
How it was run: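 Compound at 10 μM final in 0.1 M phosphate, pH 7.4, was preincubated 5 min at 37 °C with an NADPH-regenerating system. Sprague-Dawley rat liver microsomes were then added. Reactions were stopped with ice-cold methanol at 0, 15, 30 and 60 min and remaining compound quantified by HPLC against an external calibration. Controls: no NADPH, heat-inactivated microsomes. Three independent experiments.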

[9] = Half life in mouse at 10 mg/kg, po; format: ADME, organism-based; conditions: in vivo
How it was run: (§3)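 Mice, n = 3, received a single oral dose of 10 mg/kg in water with 1% hydroxypropyl methylcellulose/Tween 80 (99:1). Tail-vein blood was drawn at 30 and 60 min and tissue collected at 3 h. Compound was quantified by LC−MS and PK derived by noncompartmental analysis.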

HepG2 [10] = assay: Cytotoxicity against human HepG2 cells assessed as reduction in cell viability up to 100 uM incubated for 48 hrs by WST-1 assay; format: cell-based; conditions: hepg2, 48 h
How it was run: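 HepG2 cells were seeded at 3 × 10⁴/well and grown 24 h. Medium was then switched to DMEM with 1% FCS containing compound in 0.1% DMSO; 0.1% DMSO alone was the negative control. After 48 h, WST-1 was added and absorbance read at 450/620 nm after 45 min. Four experiments in duplicate.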

[11] = Cmax in mouse at 10 mg/kg, po; format: ADME, organism-based; parameters: route oral, dose 10 mg/kg; conditions: in vivo; how it was run: as §3
[12] = Aqueous solubility of compound in pH 8 phosphate buffer incubated for 1 hr by HPLC analysis; format: physicochemical
How it was run: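 Solubility was measured with 3 mg compound in 2 mL 0.1 M phosphate buffer, pH 8, shaken 1 h at 37 °C. The mixture was pressed through a Uniprep filter and the dissolved compound in the filtrate quantified by HPLC against an external calibration; three independent experiments.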

[13] = biological target: T6, Retinoic acid receptor RXR-alpha (Homo sapiens, UniProt P19793); assay: as §2; format: cell-based
T6 sequence (P19793 whole entry): T3 sequence (whole entry)

[14] = Plasma concentration in mouse at 10 mg/kg, po measure after 3 hrs; format: ADME, organism-based; how it was run: as §3
HepG2 [15] = assay: Cytotoxicity against human HepG2 cells assessed as reduction in cell viability incubated for 48 hrs by WST-1 assay; conditions: HepG2, 48 h
[16] = Cmax in po dosed rat; format: ADME, organism-based; parameters: route oral; conditions: in vivo
[17] = Half life in po dosed rat; format: ADME, organism-based; conditions: in vivo

Which results are given for CN(C)c1cccc(-c2oc(CCC(=O)O)nc2-c2ccccc2)c1?
Activity [1]: inactive; Activity [2]: inactive; Activity [3]: inactive; Activity [4]: inactive; Activity [5]: inactive

For O=C(O)CCc1nc(-c2ccccc2)c(-c2cc(C(F)(F)F)cc(C(F)(F)F)c2)o1, which Activity [6] is on record?
The Activity was 4%.

And the EC50 [7]?
The EC50 was 50 nM.

What about the Stabilty [8] of the same compound?
The Stabilty was “Stable”.

And the half-life [9]?
Its half-life is > 3 h.

What about the Activity (HepG2 [10]) of the same compound?
The Activity was “Non-Toxic”.

And the Cmax [11]?
Its Cmax is 33000 ng/mL.

And the solubility at 1 h ([12]; phosphate buffer, pH 8)?
Its solubility at 1 h is 146 µg/mL (≈ 340 µM).

And the EC50 [13]?
The EC50 was 50 nM.

Which results are given for O=C(O)CCc1cc(-c2cc(Cl)cc(Cl)c2)n(-c2ccc(Cl)cc2)n1?
Activity [6]: 15%; EC50 [7]: 1500 nM; Stabilty [8]: Stable; Activity (HepG2 [10]): Non-Toxic; concentration at 3 h [14]: 35000 ng/mL; EC50 [13]: 300 nM

With C=C(c1ccc(C(=O)O)cc1)c1cc2c(cc1C)C(C)(C)CCC2(C)C [BEXAROTENE] as the compound, how does the IC50 (HepG2 [15]) read?
Its IC50 is 20000 nM.

And the Cmax [16]?
Its Cmax is 600 ng/mL.

And the half-life [17]?
The half-life was 1.2 h.

And the solubility ([12]; buffer, pH 8, 1 h)?
The solubility was 0.3 µg/mL (≈ 0.861 µM).
